Converted amounts (≈) assume the structure as drawn.
Columns and labels:
Mus musculus [1] = assay: Antimalarial activity (10 mg/kg, peroral) given 1 day post infection of mice (Mus musculus) with Plasmodium berghei is its ability to reduce parasitaemia on day 3 post infection; format: functional
Summary of the method: (§1)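 P. berghei-infected MORO mice, groups of three, treated 1 day postinfection with a single dose (100 or 10 mg/kg, po or sc) dissolved or suspended in 3% ethanol/7% Tween-80. Activity is percent reduction in parasitemia on day 3 postinfection versus untreated controls. Survival time is compared with an untreated control group. Individual measurements generally differed by less than 10%.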

Mus musculus [2] = assay: Antimalarial activity (10 mg/kg, subcutaneously) given 1 day post infection of mice (Mus musculus) with Plasmodium berghei is its ability to reduce parasitemia on day 3 post infection; format: functional; summary of the method: as §1
Plasmodium falciparum [3] = assay: In vitro inhibition of chloroquine-resistant Plasmodium falciparum K1; format: functional, organism-based
Plasmodium falciparum [4] = assay: In vitro inhibition of chloroquine-sensitive Plasmodium falciparum NF54; format: functional, organism-based
Mus musculus [5] = assay: Survival of mice to 30-day postinfection with Plasmodium berghei upon 10 mg/kg peroral dose was determined; format: functional; details: route oral; summary of the method: as §1
Mus musculus [6] = assay: Survival of mice to 30-day postinfection with Plasmodium berghei upon 10 mg/kg upon subcutaneous dose was determined; format: functional; summary of the method: as §1
Mus musculus [7] = assay: Antimalarial activity (100 mg/kg, peroral) given 1 day post infection of mice (Mus musculus) with Plasmodium berghei is its ability to reduce parasitaemia on day 3 post infection; format: functional; summary of the method: as §1
Mus musculus [8] = assay: Antimalarial activity (100 mg/kg, subcutaneously) given 1 day post infection of mice (Mus musculus) with Plasmodium berghei is its ability to reduce parasitemia on day 3 post infection; format: functional; summary of the method: as §1
Mus musculus [9] = assay: Survival of mice to 30-day postinfection with Plasmodium berghei upon 100 mg/kg peroral dose was determined; format: functional; details: route oral; summary of the method: as §1
Mus musculus [10] = assay: Survival of mice to 30-day postinfection with Plasmodium berghei upon 100 mg/kg upon subcutaneous dose was determined; format: functional; summary of the method: as §1
Plasmodium falciparum [11] = assay: Anti-parasitic effect against Plasmodium berghei in mice (Mus musculus) after 4 days at 100 mg/kg/day (T/A Tween 80) peroral dose in Peters suppressive assay; format: functional, organism-based; parameters: route oral
Plasmodium falciparum [12] = assay: Antiparasitic effect against Plasmodium berghei infected mice (Mus musculus) after 100 mg/kg peroral (SSV) dose after 3 days; format: functional; details: route oral
Plasmodium falciparum [13] = assay: Antiparasitic effect against Plasmodium berghei infected mice (Mus musculus) after 100 mg/kg peroral (T/A Tween-80) dose after 3 days; format: functional, organism-based; parameters: dose 100 mg/kg, route oral; summary of the method: as §1
[14] = Plasma half life period after intravenous administration ( 30 mg/kg ); format: ADME, organism-based, Mus musculus; parameters: dose 30 mg/kg, route intravenous
Summary of the method: (§2)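 Conscious, free-moving rats (n = 3 per group) were jugular- and carotid-cannulated the day before dosing under isoflurane, then fasted overnight. The iv dose was a 5 min jugular infusion in aqueous 0.1 M Captisol (10, 20 or 30 mg/kg). The oral dose was given by gavage as a suspension in 0.5% CMC/0.4% polysorbate 80/0.5% benzyl alcohol/0.9% NaCl (30, 50 or 80 mg/kg). Carotid blood was sampled over 7 h and plasma was obtained by centrifugation.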

[15] = Bioavailability obtained after oral administration of 80 mg/kg; format: ADME, organism-based, Mus musculus; details: in vivo; summary of the method: as §2
[16] = Plasma clearance after intravenous administration of 30 mg/kg; format: ADME, organism-based, Mus musculus; parameters: dose 30 mg/kg, route intravenous; summary of the method: as §2
[17] = Volume distribution after intravenous administration of 30 mg/kg; format: ADME, organism-based, Mus musculus; parameters: dose 30 mg/kg, route intravenous; details: in vivo; summary of the method: as §2
Mus musculus [18] = assay: Effective dose required to reduce the parasitemia in mice when compound administered with Tween-80 after 3 day postinfection; format: functional
Mus musculus [19] = organism: Mus musculus; assay: Effective dose required to reduce the parasitemia in mice by suppressive test after 4 day postinfection; format: functional
Summary of the method: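 Peters 4-day suppressive test in P. berghei-infected mice with multiple daily oral doses. ED50/ED90 are given in (mg/kg)/day.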

[20] = Oral bioavailability (dose 50 mg/kg); details: rat, in vivo
[21] = Plasma clearance after intravenous administration of 10 mg/kg; details: rat
[22] = Volume distribution after intravenous administration of 10 mg/kg; details: rat, in vivo
[23] = Plasma half life period after intravenous administration ( 10 mg/kg ); details: rat
Mus musculus [24] = assay: Effective dose required to reduce the parasitemia in mice when compound administered with SSV after 3 day postinfection; format: functional
Mus musculus [25] = assay: Survival of mice to 30-day postinfection with Plasmodium berghei upon 10 mg/kg upon peroral dose was determined; format: functional; details: route oral; summary of the method: as §1
[26] = Volume distribution after intravenous administration of 20 mg/kg; details: rat, in vivo
[27] = Plasma half life period after intravenous administration ( 20 mg/kg); details: rat, in vivo

CC1(C)CC(C)(C)CC2(C1)OOC1(O2)C2CC3CC(C2)CC1C3 (centres undefined)
Reduction (Mus musculus [1]): 88%
Reduction (Mus musculus [2]): 99.9%
IC50 (Plasmodium falciparum [3]): 3.1 ng/mL (≈ 9.67 nM)
IC50 (Plasmodium falciparum [4]): 5 ng/mL (≈ 15.6 nM)
Survival (Mus musculus [5]): 7 days
Survival (Mus musculus [6]): 97 days

C1C2CC3CC1CC(C2)C31OOC2(O1)C1CC3CC(C1)CC2C3 (centres undefined)
Reduction (Mus musculus [7]): 0%
Reduction (Mus musculus [8]): 0%
IC50 (Plasmodium falciparum [3]): 950 ng/mL (≈ 3000 nM)
IC50 (Plasmodium falciparum [4]): 779 ng/mL (≈ 2460 nM)
Survival (Mus musculus [9]): 5.3 days
Survival (Mus musculus [10]): 5.3 days

C1CCC2(CC1)OOC1(CCCCC1)O2
Reduction (Mus musculus [7]): 0%
Reduction (Mus musculus [8]): 0%
IC50 (Plasmodium falciparum [3]): 100 ng/mL (≈ 471 nM)
IC50 (Plasmodium falciparum [4]): 504 ng/mL (≈ 2370 nM)
Survival (Mus musculus [9]): 5.3 days
Survival (Mus musculus [10]): 5.3 days

CC1(C)COC2(CCC3(CC2)OOC2(CC(C)(C)CC(C)(C)C2)O3)OC1
Reduction (Mus musculus [1]): 0%
Reduction (Mus musculus [2]): 0%
Survival (Mus musculus [5]): 5.7 days
Survival (Mus musculus [6]): 5.7 days

CC1(C)COC2(CCC3(CC2)OOC2(O3)C3CC4CC(C3)CC2C4)OC1 (centres undefined)
Reduction (Mus musculus [2]): >99.99%
EC50 (Plasmodium falciparum [11]): 1.8 (mg/kg)/day
EC90 (Plasmodium falciparum [12]): 6.2 (mg/kg)/day
EC50 (Plasmodium falciparum [13]): 1.5 (mg/kg)/day
half-life [14]: 155 min
bioavailability [15]: 0.73%
clearance [16]: 83 mL/min/kg
Vd [17]: 18 L/kg
Survival (Mus musculus [5]): 11.4 days
Survival (Mus musculus [6]): 18 days

c1ccc(CC2(Cc3ccccc3)OOC3(O2)C2CC4CC(C2)CC3C4)cc1 (centres undefined)
Reduction (Mus musculus [1]): 88%
Reduction (Mus musculus [2]): 99.7%
IC50 (Plasmodium falciparum [3]): 3.1 ng/mL (≈ 8.23 nM)
IC50 (Plasmodium falciparum [4]): 3 ng/mL (≈ 7.97 nM)
Survival (Mus musculus [5]): 6.7 days
Survival (Mus musculus [6]): 8 days

CCOC(=O)N1CCC2(CC1)OOC1(O2)C2CC3CC(C2)CC1C3 (centres undefined)
Reduction (Mus musculus [1]): 99.5%
Reduction (Mus musculus [2]): 99.9%
ED90 (Mus musculus [18]): 5.5 (mg/kg)/day
IC50 (Plasmodium falciparum [3]): 0.29 ng/mL (≈ 0.859 nM)
IC50 (Plasmodium falciparum [4]): 0.57 ng/mL (≈ 1.69 nM)
ED90 (Mus musculus [19]): 2 (mg/kg)/day
Survival (Mus musculus [5]): 7.7 days
Survival (Mus musculus [6]): 8.9 days
bioavailability [20]: 1.5%
clearance [21]: 47 mL/min/kg
Vd [22]: 23 L/kg
half-life [23]: 344 min

O=C1CCC2(CC1)OOC1(CCCCC1)O2
Reduction (Mus musculus [7]): 0%
Reduction (Mus musculus [8]): 0%
IC50 (Plasmodium falciparum [3]): 15 ng/mL (≈ 66.3 nM)
IC50 (Plasmodium falciparum [4]): 39 ng/mL (≈ 172 nM)
Survival (Mus musculus [9]): 5 days
Survival (Mus musculus [10]): 5 days

C1CCC2(CC1)COC1(O2)C2CC3CC(C2)CC1C3 (centres undefined)
Reduction (Mus musculus [7]): 0%
Reduction (Mus musculus [8]): 0%
IC50 (Plasmodium falciparum [3]): > 1000 ng/mL
IC50 (Plasmodium falciparum [4]): > 1000 ng/mL
Survival (Mus musculus [9]): 5.6 days
Survival (Mus musculus [10]): 5.6 days

CC(C)C1CCC2(CC1)OOC1(O2)C2CC3CC(C2)CC1C3 (centres undefined)
Reduction (Mus musculus [1]): 99%
Reduction (Mus musculus [2]): 9.89%
IC50 (Plasmodium falciparum [3]): 1.4 ng/mL (≈ 4.57 nM)
IC50 (Plasmodium falciparum [4]): 2 ng/mL (≈ 6.53 nM)
Survival (Mus musculus [5]): 7.3 days
Survival (Mus musculus [6]): 9 days

Fc1ccc(C2(c3ccc(F)cc3)OOC3(CCC(c4ccccc4)CC3)O2)cc1 (centres undefined)
Reduction (Mus musculus [1]): 0%
Reduction (Mus musculus [2]): 0%
Survival (Mus musculus [5]): 5.3 days
Survival (Mus musculus [6]): 5.7 days

O=C1CCC2(CC1)OOC1(O2)C2CC3CC(C2)CC1C3 (centres undefined)
Reduction (Mus musculus [1]): 94%
Reduction (Mus musculus [2]): 99.7%
Reduction (Mus musculus [7]): >99.99%
Reduction (Mus musculus [8]): >99.99%
ED50 (Mus musculus [18]): 3.5 (mg/kg)/day
ED90 (Mus musculus [18]): 7 (mg/kg)/day
IC50 (Plasmodium falciparum [3]): 0.48 ng/mL (≈ 1.72 nM)
IC50 (Plasmodium falciparum [4]): 0.73 ng/mL (≈ 2.62 nM)
ED50 (Mus musculus [24]): 8.7 (mg/kg)/day
ED90 (Mus musculus [24]): 12 (mg/kg)/day
ED50 (Mus musculus [19]): 1.5 (mg/kg)/day
ED90 (Mus musculus [19]): 6.1 (mg/kg)/day
Survival (Mus musculus [9]): 10.7 days
Survival (Mus musculus [25]): 7.1 days
Survival (Mus musculus [6]): 8.6 days
Survival (Mus musculus [10]): 30 days
Vd [26]: 12 L/kg
T1/2 [27]: 117 min

CC1(C)COC2(CCC3(CC2)OOC2(O3)C3CCCC2CCC3)OC1 (centres undefined)
Reduction (Mus musculus [1]): 1%
Reduction (Mus musculus [2]): 6%
IC50 (Plasmodium falciparum [3]): 41 ng/mL (≈ 116 nM)
IC50 (Plasmodium falciparum [4]): 49 ng/mL (≈ 139 nM)
Survival (Mus musculus [5]): 5 days
Survival (Mus musculus [6]): 5.3 days

C1CC2(CCO1)OOC1(O2)C2CC3CC(C2)CC1C3 (centres undefined)
Reduction (Mus musculus [1]): 35%
Reduction (Mus musculus [2]): 99.6%
Survival (Mus musculus [5]): 6 days
Survival (Mus musculus [10]): 7.7 days

CCCC1CCC2(CC1)OOC1(O2)C2CC3CC(C2)CC1C3 (centres undefined)
IC50 (Plasmodium falciparum [3]): 1.1 ng/mL (≈ 3.59 nM)
IC50 (Plasmodium falciparum [4]): 2.1 ng/mL (≈ 6.85 nM)
Survival (Mus musculus [5]): 8.4 days
Survival (Mus musculus [6]): 16.5 days
